# Reference: ChEMBL document CHEMBL1123643, “Modulation of the antitumor activity by methyl substitutions in the series of 7H-pyridocarbazole monomers and dimers” (1987)
# Assays:
# L1210 [1] = assay: In vitro cellular toxicity against L1210 (mouse leukemia) cells.; type: functional; conditions: read-out: ED50 (the source's name)
# Outline: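 Exponentially growing L1210 cells (1 × 10^5/mL) exposed 24 h at 37 °C in RPMI 1640 with 10% fetal calf serum at a range of concentrations. Total cells counted by flow cytometer. Duplicate treated cultures were expressed as % of triplicate untreated controls. ED50 came from linear regression of residual % versus log concentration.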
# L1210 [2] = assay: In vitro inhibition of L1210 (mouse leukemia) cell cloning efficiency.; type: functional
# Outline: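 After 24 h drug exposure, L1210 cells were diluted to 250 and 500 cells/mL and plated in Noble agar. Plates were held 14 days at 37 °C in 5% CO2, and colonies >0.2 mm were counted. Triplicates were run per concentration. CE37, the concentration reducing cloning efficiency to 0.37, came from dose–response curves.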
# Calf thymus DNA = assay: Binding affinity against calf-thymus DNA at pH 7.4; type: nucleic-acid assay; conditions: Bos taurus
# Outline: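 Fluorimetric competition at pH 7.4, 25 °C. Monomers: 10^-5 M compound with calf thymus DNA (4 µg/mL), titrated with ethidium bromide (ex 546/em 590 nm), Scatchard analysis. Dimers: ethidium dimer (6.4 × 10^-7 M) with DNA (1.6 × 10^-6 M bp) equilibrated 24 h with varied compound (ex 540/em 610 nm); constant fitted from displacement curves with site size n.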
# Mus musculus [3] = assay: In vivo change in mean survival time in L1210 (mouse leukemia) inoculated mice.; type: functional
# Outline: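 DBA2 mice given 10^5 L1210 cells ip; 24 h later single ip dose of drug, controls given same volume of solvent; 20–30 animals/group. Deaths recorded daily; survivors beyond 45 days counted cured. Value is treated mean survival time over control mean survival time ×100 (T/C %).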
# L1210 [4] = assay: (§1) In vivo maximum tolerate dose in L1210 (mouse leukemia) inoculated mice.; type: functional
# Outline: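 L1210-bearing DBA2 mice (10^5 cells ip), drug given ip 24 h after inoculation. Acute toxicity by usual procedure; MTD taken as highest dose administered without causing animal death, in mg/kg.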
# L1210 [5] = assay: In vivo antitumor activity in L1210 (mouse leukemia) inoculated mice (optimal dose).; type: functional
# Outline: (§2)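 DBA2 mice (20–30/group) received 10^5 L1210 cells ip. Compound was given ip 24 h later; controls received solvent vehicle. Deaths were recorded daily, and survivors beyond 45 days were counted as cured. T/C% = treated/control mean survival time × 100. MTD was the highest dose causing no deaths; OD was the optimal dose.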
# Mus musculus [6] = assay: In vivo change in mean survival time in L1210 (mouse leukemia) inoculated mice (Not significant).; type: functional, organism-based; outline: as §2
# L1210 [7] = assay: as §1; type: functional; outline: as §2; remark: listed apart in the source
SMILES,EC50 (L1210 [1]) [nM],CE37 (L1210 [2]) [µM],K (Calf thymus DNA) [M⁻¹],T/C (Mus musculus [3]) [%],MTD (L1210 [4]) [mg/kg],OD (L1210 [5]) [mg/kg],T/C (Mus musculus [6]),Dose (L1210 [7]) [mg/kg],Optimal dose (L1210 [5]) [mg/kg]
CNc1ccc2ccc3c(c2c1)c1cc(OC)ccc1n3C.I,220,0.74,700000,122,25,17,–,–,–
CNc1cccc2c1ccc1[nH]c3ccc(OC)cc3c12.I,19200,>2.5,40000,–,–,–,–,–,–
COc1ccc2[nH]c3ccc4cc(NCCN5CCC(C6CCN(CCNc7ccc8c(ccc9[nH]c%10ccc(OC)cc%10c98)c7)CC6)CC5)ccc4c3c2c1.Cl.Cl,–,–,3e+06,130,100,20,–,–,–
COc1ccc2c(c1)c1c3cc(NCCN4CCCCC4)ccc3cc(C)c1n2C.Cl,440,–,610000,–,10,10,Not significant,–,–
COc1ccc2[nH]c3c(C)cc4ccc(NCCN5CCCCC5)cc4c3c2c1.Cl,110,0.1,930000,123,23,5,–,–,–
COc1ccc2c(c1)c1c3cc(NCCN4CCCCC4)ccc3ccc1n2C.Cl,670,3.36,1.2e+06,–,10,5,Not significant,–,–
CNc1ccc2c(c1)cc(C)c1[nH]c3ccc(OC)cc3c12.I,300,0.15,300000,–,–,–,–,–,–
COc1ccc2[nH]c3cc(C)c4ccc(NCCN5CCC(C6CCN(CCNc7ccc8c(C)cc9[nH]c%10ccc(OC)cc%10c9c8c7)CC6)CC5)cc4c3c2c1.Cl.Cl,> 1000,0.42,5e+06,120,6,2,–,–,–
COc1ccc2[nH]c3ccc4ccc(NCCN5CCCCC5)cc4c3c2c1.Cl,250,0.14,540000,–,10,5,Not significant,–,–
CNc1ccc2c(ccc3[nH]c4ccc(OC)cc4c32)c1.I,> 2500,–,200000,–,50,25,Not significant,–,–
COc1ccc2c(c1)c1c3cc(NCCN4CCC(C5CCN(CCNc6ccc7cc(C)c8c(c7c6)c6cc(OC)ccc6n8C)CC5)CC4)ccc3cc(C)c1n2C.Cl.Cl,3270,10.9,1e+08,–,–,–,–,–,–
CNc1ccc2ccc3[nH]c4ccc(OC)cc4c3c2c1.I,950,0.77,290000,–,50,25,Not significant,–,–
COc1ccc2[nH]c3c(C)cc4cc(NCCN5CCC(C6CCN(CCNc7ccc8c(c7)cc(C)c7[nH]c9ccc(OC)cc9c78)CC6)CC5)ccc4c3c2c1.Cl.Cl,> 1000,0.6,1e+07,–,–,–,–,–,–
COc1ccc2[nH]c3ccc4ccc(NCCN5CCC(C6CCN(CCNc7ccc8ccc9[nH]c%10ccc(OC)cc%10c9c8c7)CC6)CC5)cc4c3c2c1.CS(=O)(=O)O.CS(=O)(=O)O,190,0.024,1e+07,182,10,10,–,–,–
CNc1ccc2c(ccc3c2c2cc(OC)ccc2n3C)c1.I,2220,–,310000,115,150,75,–,–,–
COc1ccc2c(c1)c1c3cc(NCCN4CCC(C5CCN(CCNc6ccc7ccc8c(c7c6)c6cc(OC)ccc6n8C)CC5)CC4)ccc3ccc1n2C.Cl.Cl,360,0.006,2e+07,178,10,2.5,–,–,–
CNc1cccc2c1cc(C)c1[nH]c3ccc(OC)cc3c12.I,> 2500,>2.5,61000,–,–,–,–,–,–
COc1ccc2c(c1)c1c3ccc(NCCN4CCC(C5CCN(CCNc6ccc7c(ccc8c7c7cc(OC)ccc7n8C)c6)CC5)CC4)cc3ccc1n2C.Cl.Cl,–,3.93,6e+06,–,15,7.5,Not significant,–,–
CNc1ccc2c(C)cc3[nH]c4ccc(OC)cc4c3c2c1.I,> 2500,3.71,60000,–,–,–,–,–,–
CNc1ccc2cc(C)c3c(c2c1)c1cc(OC)ccc1n3C.I,220,0.6,1e+06,–,–,–,–,–,–
COc1ccc2[nH]c3cc(C)c4ccc(NCCN5CCCCC5)cc4c3c2c1,2240,–,100000,–,–,–,–,–,–
CNc1ccc2cc(C)c3[nH]c4ccc(OC)cc4c3c2c1.I,60,0.03,180000,125,–,–,–,50,25
COc1ccc2[nH]c3c(C)cc4ccc(NCCN5CCC(C6CCN(CCNc7ccc8cc(C)c9[nH]c%10ccc(OC)cc%10c9c8c7)CC6)CC5)cc4c3c2c1.Cl.Cl,370,0.01,5e+08,172,11,–,–,–,–
